# Where a SMILES comes first, the peptide text is derived from it. The star is where a group is joined. Succinyl(O17-estradiol) = C[C@]12CC[C@@H]3c4ccc(O)cc4CC[C@H]3[C@@H]1CC[C@@H]2OC(=O)CCC(=O)*
# Columns and labels:
# Mus musculus [1] = assay: Effect on calcium level in ovariectomized mouse at 0.1103 mmol/kg, ip once daily for 4 weeks; format: functional
# How it was run: (§1)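 Female Kuiming mice (7 weeks, 30.7 ± 3.1 g) ovariectomized, sham group abdominorotomy. From day 5, i.p. once daily for 4 weeks at 110.3 × 10-3 mmol/kg in 0.5% CMC. Left femur cleaned, length measured, defatted in chloroform-methanol (2:1, 2 × 3 h), dried 120 °C 6 h for dry weight, ashed 800 °C 8 h. Mineral content = ash/dry weight. Ash dissolved in 6 N HCl and diluted. Ca by o-methylphenolphthalein complexone, P by molybdenum blue. Lungs and livers weighed directly.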
# Mus musculus [2] = assay: Effect on spleen weight in mouse at 0.1103 mmol/kg, po; format: functional
# How it was run: (§2)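 Female Kuiming mice (7 weeks old, 30.7 ± 3.1 g) under abdominal OVX, sham group abdominorotomy only. From day 5 after surgery, dosed orally once daily for 4 weeks at 110.3 × 10-3 mmol/kg in 0.5% CMC (0.2 mL), vehicle group CMC alone. Blood drawn retro-orbitally, then left femur and organs removed under pentobarbital (40.0 mg/kg, i.p.).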
# Mus musculus [3] = assay: Effect on femur ash weight in mouse at 0.1103 mmol/kg, po; format: functional; how it was run: as §2
# Mus musculus [4] = assay: Effect on liver weight in ovariectomized mouse at 0.110 mmol/kg, ip once daily for 4 weeks; format: functional; how it was run: as §1
# Mus musculus [5] = assay: Effect on lenght of femur in mouse at 0.110 mmol/kg, po; format: functional; how it was run: as §2
# Mus musculus [6] = assay: Effect on phosphorus level in ovariectomized mouse at 0.1103 mmol/kg, ip once daily for 4 weeks; format: functional; how it was run: as §1
# Mus musculus [7] = assay: Effect on lung weight in mouse at 0.1103 mmol/kg, po; format: functional; how it was run: as §2
# Mus musculus [8] = assay: Effect on lung weight in ovariectomized mouse at 0.1103 mmol/kg, ip once daily for 4 weeks; format: functional; how it was run: as §1
# Mus musculus [9] = assay: Effect on mineral content in ovariectomized mouse at 0.1103 mmol/kg, ip once daily for 4 weeks; format: functional; how it was run: as §1
# Mus musculus [10] = assay: Effect on dry weight of femurs in mouse at 0.1103 mmol/kg, po; format: functional, Femur; how it was run: as §2
# Mus musculus [11] = assay: Effect on serum phosphorous Concentration in mouse at 0.110 mmol/kg, po; format: functional
# How it was run: (§3)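 Oral OVX Kuiming mouse model, dosed daily for 4 weeks at 110.3 × 10-3 mmol/kg in 0.5% CMC. Retro-orbital blood stood 30 min at room temperature and was spun at 3000 g for 20 min. Serum kept at -20 °C. Calcium read by o-methylphenolphthalein complexone, phosphorus by molybdenum blue, ALP by activity on disodium phenylphosphate substrate.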
# Mus musculus [12] = assay: Effect on liver weight in mouse at 0.1103 mmol/kg, po; format: functional; how it was run: as §2
# Mus musculus [13] = assay: Effect on uterus weight in ovariectomized mouse at 0.1103 mmol/kg, ip once daily for 4 weeks; format: functional
# How it was run: (§4)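 Female Kuiming mice (7 weeks old, 30.7 ± 3.1 g), abdominal OVX under pentobarbital (40.0 mg/kg i.p.). From day 5 after surgery, i.p. injection once daily for 4 weeks, compound in aqueous 0.5% CMC prepared just before use. The day after the last dose, mice were anesthetized and killed, and lungs, livers, spleens and uteri were removed and weighed directly. n = 12, ANOVA, p < 0.05.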
# Mus musculus [14] = assay: Effect on femur ash weight in ovariectomized mouse at 0.1103 mmol/kg, ip once daily for 4 weeks; format: functional; how it was run: as §1
# Mus musculus [15] = assay: Effect on spleen weight in ovariectomized mouse at 0.1103 mmol/kg, ip once daily for 4 weeks; format: functional; how it was run: as §4
# Mus musculus [16] = assay: Effect on serum ALP lavel in ovariectomized mouse at 0.1103 mmol/kg, ip once daily for 4 weeks; format: functional
# How it was run: (§5)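 OVX Kuiming mice dosed i.p. daily for 4 weeks in 0.5% CMC. Blood taken retro-orbitally on the day after the last dose, stood 30 min, spun at 3000 g for 20 min, serum stored at -20 °C. Calcium by o-methylphenolphthalein complexone, phosphorus by molybdenum blue, ALP by activity with disodium phenylphosphate substrate.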
# Mus musculus [17] = assay: Effect on serum ALP level in mouse at 0.1103 mmol/kg, po; format: functional; how it was run: as §3
# Mus musculus [18] = assay: Effect on serum calcium level in mouse at 0.1103 mmol/kg, po; format: functional; how it was run: as §3
# Mus musculus [19] = assay: Effect on dry weight of femurs in ovariectomized mouse at 0.1103 mmol/kg, ip once daily for 4 weeks; format: functional, Femur; how it was run: as §1
# Mus musculus [20] = assay: Effect on mineral content in mouse at 0.1103 mmol/kg, po; format: functional; how it was run: as §2
# Mus musculus [21] = assay: Effect on serum phosphorus level in ovariectomized mouse at 0.1103 mmol/kg, ip once daily for 4 weeks; format: functional; how it was run: as §5
# Mus musculus [22] = assay: Effect on femur length in ovariectomized mouse at 0.1103 mmol/kg, ip once daily for 4 weeks; format: functional; how it was run: as §1
# Mus musculus [23] = assay: Effect on uterus weight in mouse at 0.1103 mmol/kg, po; format: functional
# Mus musculus [24] = assay: Effect on serum calcium level in ovariectomized mouse at 0.1103 mmol/kg, ip once daily for 4 weeks; format: functional; how it was run: as §5
# Mus musculus [25] = assay: Effect on phosphorus level in mouse at 0.110 mmol/kg, po; format: functional; how it was run: as §2
# Mus musculus [26] = assay: Increase in body weight in ovariectomized mouse at 0.1103 mmol/kg, ip once daily for 4 weeks; format: functional
# How it was run: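 Female Kuiming mice (30.7 ± 3.1 g) underwent abdominal OVX; the sham group had abdominorotomy only. From day 5 after surgery, i.p. dosing once daily for 4 weeks at 110.3 × 10-3 mmol/kg in aqueous 0.5% CMC. Body weight was recorded on the day of the last administration.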
# Mus musculus [27] = assay: Effect on calcium level in mouse at 0.1103 mmol/kg, po; format: functional; how it was run: as §2
structure (smiles),measurement,setting,value
CC(C)[C@H](NC(=O)[C@H](CC(=O)O)NC(=O)CNC(=O)[C@H](CCCNC(=N)N)NC(=O)CCC(=O)O[C@H]1CC[C@H]2[C@@H]3CCc4cc(O)ccc4[C@H]3CC[C@]12C)C(=O)O ({Succinyl(O17-estradiol)}-RGDV-OH),Activity,Mus musculus [1],53.078%
same,Activity,Mus musculus [2],133 mg
same,Activity,Mus musculus [3],33 mg
same,Activity,Mus musculus [4],1.353 g
same,Activity,Mus musculus [5],1.645 cm
same,Activity,Mus musculus [6],24.867%
same,Activity,Mus musculus [7],167 mg
same,Activity,Mus musculus [8],167 mg
same,Ratio,Mus musculus [9],0.625
same,Activity,Mus musculus [10],68.2 mg
same,Activity,Mus musculus [11],1.61 mmol/L
same,Activity,Mus musculus [12],1.34 g
same,Activity,Mus musculus [13],69.4 mg
same,Activity,Mus musculus [14],35.8 mg
same,Activity,Mus musculus [15],143 mg
same,Activity,Mus musculus [16],31.057 U/L
same,Activity,Mus musculus [17],33.411 U/L
same,Activity,Mus musculus [18],2.03 mmol/L
same,Activity,Mus musculus [19],62.6 mg
same,Ratio,Mus musculus [20],52.5%
same,Activity,Mus musculus [21],1.605 mmol/L
same,Activity,Mus musculus [22],1.655 cm
same,Activity,Mus musculus [23],50.7 mg
same,Activity,Mus musculus [24],2.005 mmol/L
same,Activity,Mus musculus [25],24.879%
same,Activity,Mus musculus [26],34.5 g
same,Activity,Mus musculus [27],52.003%
C[C@]12CC[C@@H]3c4ccc(O)cc4CC[C@H]3[C@@H]1CC[C@@H]2OC(=O)CCC(=O)N[C@@H](CCCNC(=N)N)C(=O)NCC(=O)N[C@@H](CC(=O)O)C(=O)N[C@@H](CO)C(=O)O ({Succinyl(O17-estradiol)}-RGDS-OH),Activity,Mus musculus [1],51.312%
same,Activity,Mus musculus [2],135 mg
same,Activity,Mus musculus [3],29.3 mg
same,Activity,Mus musculus [4],1.371 g
same,Activity,Mus musculus [5],1.654 cm
same,Activity,Mus musculus [6],24.92%
same,Activity,Mus musculus [7],161 mg
same,Activity,Mus musculus [8],151 mg
same,Ratio,Mus musculus [9],0.52
same,Activity,Mus musculus [10],68.8 mg
same,Activity,Mus musculus [11],1.6 mmol/L
same,Activity,Mus musculus [12],1.331 g
same,Activity,Mus musculus [13],55.5 mg
same,Activity,Mus musculus [14],34.4 mg
same,Activity,Mus musculus [15],130 mg
same,Activity,Mus musculus [16],32.771 U/L
same,Activity,Mus musculus [17],35.4 U/L
same,Activity,Mus musculus [18],2.04 mmol/L
same,Activity,Mus musculus [19],66.4 mg
same,Ratio,Mus musculus [20],51.5%
same,Activity,Mus musculus [21],1.602 mmol/L
same,Activity,Mus musculus [22],1.634 cm
same,Activity,Mus musculus [23],36.7 mg
same,Activity,Mus musculus [24],2.002 mmol/L
same,Activity,Mus musculus [25],24.885%
same,Activity,Mus musculus [26],35.4 g
same,Activity,Mus musculus [27],51.201%
